# Results: ChEMBL document CHEMBL1139421, “Synthesis and elastase-inhibiting activity of 2-pyridinyl-isothiazol-3(2H)-one 1,1-dioxides” (Bioorg Med Chem, 2008)
# Legend:
# Cathepsin G = biological target: T1, Cathepsin G (Homo sapiens, UniProt P08311); assay: Inhibition of human cathepsin G
# T1 sequence (P08311 whole entry): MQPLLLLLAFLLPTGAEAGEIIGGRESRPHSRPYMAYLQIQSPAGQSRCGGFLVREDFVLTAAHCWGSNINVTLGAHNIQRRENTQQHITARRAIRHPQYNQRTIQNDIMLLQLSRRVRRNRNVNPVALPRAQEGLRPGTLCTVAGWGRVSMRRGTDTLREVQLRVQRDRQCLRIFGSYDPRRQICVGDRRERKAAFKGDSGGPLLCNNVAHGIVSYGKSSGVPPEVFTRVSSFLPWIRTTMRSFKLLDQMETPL
# How it was run: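 Human cathepsin G at 2.5 mU/ml final, 25 °C, in 20 mM Tris-HCl, 150 mM NaCl, pH 8.4. Suc-Ala-Ala-Pro-Phe-pNA at 500 µM final, with 1.5% DMSO; started with enzyme. Read at 405 nm over 10 min. IC50 from linear steady-state rate, duplicate determinations at 12.5 µM inhibitor, IC50 = [I]/(v0/v − 1).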
# [1] = biological target: Angiotensin-converting enzyme (Homo sapiens, UniProt P12821); assay: Inhibition of human ACE
# Sequence of Angiotensin-converting enzyme (P12821 whole entry): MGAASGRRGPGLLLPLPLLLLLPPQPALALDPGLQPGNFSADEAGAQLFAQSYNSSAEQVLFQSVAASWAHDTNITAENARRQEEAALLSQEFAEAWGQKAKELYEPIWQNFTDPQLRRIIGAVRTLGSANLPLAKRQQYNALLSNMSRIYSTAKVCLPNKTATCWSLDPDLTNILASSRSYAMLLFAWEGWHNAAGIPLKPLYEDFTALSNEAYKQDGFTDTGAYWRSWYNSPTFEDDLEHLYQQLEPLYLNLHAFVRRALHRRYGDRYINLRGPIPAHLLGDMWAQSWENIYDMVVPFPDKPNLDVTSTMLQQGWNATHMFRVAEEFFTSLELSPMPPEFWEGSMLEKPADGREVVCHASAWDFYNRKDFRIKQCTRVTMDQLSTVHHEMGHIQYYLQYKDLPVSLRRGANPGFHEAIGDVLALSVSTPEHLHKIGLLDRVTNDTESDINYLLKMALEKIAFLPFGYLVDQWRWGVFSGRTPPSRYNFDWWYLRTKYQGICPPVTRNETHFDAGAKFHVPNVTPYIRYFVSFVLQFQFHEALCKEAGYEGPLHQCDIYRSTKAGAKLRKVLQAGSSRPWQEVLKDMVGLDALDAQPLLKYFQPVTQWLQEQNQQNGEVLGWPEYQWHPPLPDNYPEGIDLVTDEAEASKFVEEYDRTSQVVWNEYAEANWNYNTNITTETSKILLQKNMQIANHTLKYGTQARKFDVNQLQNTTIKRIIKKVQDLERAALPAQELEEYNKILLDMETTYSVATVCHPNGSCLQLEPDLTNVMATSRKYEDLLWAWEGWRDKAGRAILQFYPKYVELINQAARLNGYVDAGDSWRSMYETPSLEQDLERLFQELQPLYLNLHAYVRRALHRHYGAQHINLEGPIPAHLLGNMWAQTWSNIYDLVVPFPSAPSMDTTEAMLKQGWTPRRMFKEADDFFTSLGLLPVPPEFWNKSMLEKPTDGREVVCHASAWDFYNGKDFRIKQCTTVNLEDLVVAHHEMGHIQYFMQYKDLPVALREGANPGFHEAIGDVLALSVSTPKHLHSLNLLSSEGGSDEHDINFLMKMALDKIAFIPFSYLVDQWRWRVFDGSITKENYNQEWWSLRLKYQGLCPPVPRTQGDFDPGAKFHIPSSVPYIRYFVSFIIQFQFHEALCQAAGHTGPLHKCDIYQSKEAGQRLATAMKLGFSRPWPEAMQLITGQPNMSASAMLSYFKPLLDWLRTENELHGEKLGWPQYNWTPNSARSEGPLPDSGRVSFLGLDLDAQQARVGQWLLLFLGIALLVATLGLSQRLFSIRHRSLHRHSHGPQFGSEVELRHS
# How it was run: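 Human ACE at 86.8 ng/ml final, 37 °C, in 50 mM Tris-HCl, 300 mM NaCl, pH 7.5. Enzyme was preincubated 10 min at 37 °C after dilution. FA-Phe-Gly-Gly at 3 mM final, with 3% DMSO. Absorbance decrease read at 352 nm over 20 min. IC50 from linear steady-state turnover.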
# Acetylcholinesterase = Acetylcholinesterase (Homo sapiens, UniProt P22303); assay: Inhibition of acetylcholinesterase
# Sequence of Acetylcholinesterase (P22303 whole entry): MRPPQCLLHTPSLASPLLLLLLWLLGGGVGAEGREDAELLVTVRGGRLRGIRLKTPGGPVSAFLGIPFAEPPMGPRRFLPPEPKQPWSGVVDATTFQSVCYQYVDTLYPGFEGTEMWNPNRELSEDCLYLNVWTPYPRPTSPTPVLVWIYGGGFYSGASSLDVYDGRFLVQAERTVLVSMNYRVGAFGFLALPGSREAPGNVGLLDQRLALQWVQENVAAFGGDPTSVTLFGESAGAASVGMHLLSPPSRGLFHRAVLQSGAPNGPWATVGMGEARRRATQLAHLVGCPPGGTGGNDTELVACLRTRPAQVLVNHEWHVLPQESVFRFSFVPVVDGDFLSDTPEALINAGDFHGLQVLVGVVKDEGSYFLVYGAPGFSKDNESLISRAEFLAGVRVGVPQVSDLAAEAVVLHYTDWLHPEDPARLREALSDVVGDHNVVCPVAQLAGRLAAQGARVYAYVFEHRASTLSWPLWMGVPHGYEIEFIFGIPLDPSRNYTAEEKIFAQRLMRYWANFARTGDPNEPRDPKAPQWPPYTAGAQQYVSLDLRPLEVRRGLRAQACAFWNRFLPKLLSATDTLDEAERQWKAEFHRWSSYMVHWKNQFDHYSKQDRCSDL
# How it was run: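 Acetylcholinesterase in 100 mM sodium phosphate, 100 mM NaCl, pH 7.3. Enzyme, DTNB and test compound (acetonitrile stocks, added acetonitrile) preincubated 15 min at 25 °C. Reaction started with acetylthiocholine; DTNB final 350 µM. Read at 412 nm, 25 °C. Progress curves followed 5 min and fitted by linear regression; IC50 derived from rates with and without inhibitor.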
# Procathepsin L = Procathepsin L (Homo sapiens, UniProt P07711); assay: Inhibition of human cathepsin L
# Sequence of Procathepsin L (P07711 whole entry): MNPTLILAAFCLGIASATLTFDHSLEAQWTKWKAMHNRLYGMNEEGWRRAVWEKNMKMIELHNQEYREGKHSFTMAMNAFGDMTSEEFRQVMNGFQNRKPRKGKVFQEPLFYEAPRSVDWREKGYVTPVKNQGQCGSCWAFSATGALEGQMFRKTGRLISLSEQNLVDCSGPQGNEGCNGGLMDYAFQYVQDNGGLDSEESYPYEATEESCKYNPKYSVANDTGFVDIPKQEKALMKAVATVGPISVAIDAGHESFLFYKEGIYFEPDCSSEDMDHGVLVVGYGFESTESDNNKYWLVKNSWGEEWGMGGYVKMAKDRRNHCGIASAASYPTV
# How it was run: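 Human cathepsin L at 4 ng/ml final, 37 °C, in 100 mM sodium phosphate pH 6.0, 100 mM NaCl, 5 mM EDTA, 0.01% Brij 35. Enzyme was activated 30 min at 37 °C with 5 mM DTT. Z-Phe-Arg-pNA at 100 µM final, with 3% DMSO; read at 405 nm over 10 min, with linear regression of progress curves.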
# Neutrophil elastase = biological target: T2, Neutrophil elastase (Homo sapiens, UniProt P08246); assay: Inhibition of human leukocyte elastase
# T2 sequence (P08246 whole entry): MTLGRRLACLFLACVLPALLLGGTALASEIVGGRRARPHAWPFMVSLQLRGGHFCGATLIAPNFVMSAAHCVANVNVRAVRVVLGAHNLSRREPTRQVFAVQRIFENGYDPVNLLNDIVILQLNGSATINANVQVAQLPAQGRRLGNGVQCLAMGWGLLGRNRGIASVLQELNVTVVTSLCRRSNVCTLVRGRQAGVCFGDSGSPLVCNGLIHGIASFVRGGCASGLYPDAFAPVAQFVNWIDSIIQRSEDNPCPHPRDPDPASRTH
# How it was run: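 Human leukocyte elastase at 50 ng/ml final, 25 °C, in 50 mM sodium phosphate, 500 mM NaCl, pH 7.8. MeOSuc-Ala-Ala-Pro-Val-pNA at 100 µM final (1.9 Km), with 3.5% DMSO; started with enzyme. Read at 405 nm over 10 min. IC50 from linear steady-state rates: duplicate determinations at 25 and 50 µM, or five concentrations fitted nonlinearly.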
# [2] = biological target: Bile salt-activated lipase (Bos taurus) (UniProt P30122); assay: Inhibition of cholesterol esterase
# Sequence of Bile salt-activated lipase (Bos taurus) (P30122 whole entry, looked up): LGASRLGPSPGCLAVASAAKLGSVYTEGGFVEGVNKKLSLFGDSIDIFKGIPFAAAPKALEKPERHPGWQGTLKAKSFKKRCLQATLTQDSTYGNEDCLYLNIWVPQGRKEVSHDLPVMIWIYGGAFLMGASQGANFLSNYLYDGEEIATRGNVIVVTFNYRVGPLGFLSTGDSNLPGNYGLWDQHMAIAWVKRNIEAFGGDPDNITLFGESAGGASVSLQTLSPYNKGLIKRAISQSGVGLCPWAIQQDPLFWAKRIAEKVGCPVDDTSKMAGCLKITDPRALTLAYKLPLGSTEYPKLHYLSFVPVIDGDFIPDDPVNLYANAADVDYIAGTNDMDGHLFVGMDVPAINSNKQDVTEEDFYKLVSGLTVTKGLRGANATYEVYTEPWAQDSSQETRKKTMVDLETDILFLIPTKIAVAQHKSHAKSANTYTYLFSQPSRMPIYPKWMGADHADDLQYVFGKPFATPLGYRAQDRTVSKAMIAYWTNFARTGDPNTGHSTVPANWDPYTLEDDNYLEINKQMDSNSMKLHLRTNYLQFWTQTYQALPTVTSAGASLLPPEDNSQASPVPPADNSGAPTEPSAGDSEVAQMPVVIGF
# [3] = Inhibition of bovine trypsin; parameters: species or system Bos taurus
# How it was run: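 Bovine pancreatic trypsin at 12.5 ng/ml final, 25 °C, in 20 mM Tris-HCl, 150 mM NaCl, pH 8.4. Substrate Suc-Ala-Ala-Pro-Arg-pNA at 200 µM final, with 6% DMSO. Started with enzyme; release of pNA read at 405 nm over 10 min. IC50 taken from linear steady-state turnover, duplicate determinations at inhibitor 25 and 50 µM.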
SMILES,IC50 (Cathepsin G) [µM],IC50 [1] [µM],IC50 (Acetylcholinesterase) [µM],IC50 (Procathepsin L) [µM],IC50 (Neutrophil elastase) [µM],IC50 [2] [µM],IC50 [3] [µM],Ki (Neutrophil elastase) [µM]
O=C1C2=C(CCCC2)S(=O)(=O)N1c1c(F)c(F)c(F)c(F)c1F,> 100,> 100,> 100,> 100,> 100,> 100,> 100,
O=C1c2ccccc2S(=O)(=O)N1c1c(F)c(F)nc(F)c1F,3.7,> 100,> 100,> 100,0.081,11,7.5,0.028
O=C1C2=C(CCCC2)S(=O)(=O)N1c1cccc(Cl)n1,> 100,> 100,> 100,> 100,> 100,> 100,> 100,
O=C1C2=C(CCCC2)S(=O)(=O)N1c1cccc(Br)n1,> 100,> 100,> 100,> 100,> 100,> 100,> 100,
O=C1C2=C(CCCC2)S(=O)(=O)N1c1c(F)c(F)nc(F)c1F,> 100,> 100,> 100,> 100,3.1,> 100,> 100,
CC1=C(C)S(=O)(=O)N(c2c(F)c(F)nc(F)c2F)C1=O,> 100,> 100,> 100,> 100,> 100,> 100,> 100,
O=C1C2=C(CCCC2)S(=O)(=O)N1c1ncc(F)cc1F,> 100,> 100,> 100,> 100,> 100,> 100,> 100,
O=C1C2=C(CCCC2)S(=O)(=O)N1c1ccncc1.[O-][Cl+3]([O-])([O-])O,> 100,> 100,> 100,> 100,> 100,> 100,> 100,
CC1=C(c2ccccc2)C(=O)N(c2c(F)c(F)nc(F)c2F)S1(=O)=O,> 100,> 100,> 100,> 100,33,> 100,> 100,
